The results in this text go back to paper PMC2801054 (Analytical biochemistry, 2009).

The target in assay [1] is T1, endometase (matrilysin 2, MMP-26) (Homo sapiens, UniProt Q9NRE1).
T1 sequence (Q9NRE1 90-261): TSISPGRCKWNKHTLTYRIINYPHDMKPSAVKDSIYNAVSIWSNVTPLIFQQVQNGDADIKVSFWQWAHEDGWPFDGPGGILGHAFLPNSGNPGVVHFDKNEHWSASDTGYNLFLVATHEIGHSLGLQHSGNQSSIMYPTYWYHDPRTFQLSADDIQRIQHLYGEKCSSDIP
The assay can be described thus: active-site titration, fluorogenic peptide hydrolysis, Morrison fit. Type of assay: biochemical. Conditions: 50 mM HEPES pH 7.5, 0.2 M NaCl, 10 mM CaCl2, 0.01 % Brij-35, 25 °C, 20 min preincubation.

Assay [2] addresses T1, endometase (matrilysin 2, MMP-26). The assay can be described thus: fluorogenic peptide hydrolysis. Format: biochemical. The gist of the method:
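MMP-26 was refolded from urea-solubilized insoluble protein by dialysis and was partially auto-activated. Active enzyme concentration was set by GM6001 titration. Final conditions were 1 nM active enzyme, 1 μM Mca-PLGLDpa-AR-NH₂, and test compound at 0.001–9 mM in 50 mM HEPES pH 7.5, 0.2 M NaCl, 10 mM CaCl₂ at 25 °C. Fluorescence was read at ex 328/em 393 nm, with maximum signal set as 100% activity.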

On to `CNC(=O)[C@H](Cc1c[nH]c2ccccc12)NC(=O)[C@@H](CC(=O)NO)CC(C)C` [GM6001], for which, in assay [1], the “active-site titration, fluorogenic peptide hydrolysis, Morrison fit” value is “Titration of active MMP-26 with GM6001, a potent and broad-spectrum MMP inhibitor”. In general, IC50 refers to the concentration at which inhibition is half-maximal. A high value points to weaker potency. Compound `CCCCCCCCCCCCOS(=O)(=O)O` [SDS] displayed an IC50 in assay [2] of 110 µM. In turn, `CCCCCCCCCCCCCC[N+](C)(C)C` [TTAB] came in with an IC50 in assay [2] of 79 µM. The IC50 values of the last two compounds are within 1.5-fold of each other.
